Assay outcomes from PubChem.
Hits are enriched below; roughly 2.3% of the tested compounds scored in any of these assays.
TRPC4 inh: inhibitors of mouse TRPC4 channel, primary screen, Fluo4 calcium, HEK293 TRPC4beta/mu-opioid cells; hit rate 0.39% among 300,000; Short transient receptor potential channel 4 (Mus musculus), Q9QUQ5; DAMGO-evoked Fluo4 calcium flux; stronger effect = lower value; B-score at 10 µM;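 active = B-score over 3 SD under the library average, no early fluorescence shift, positive overall ratio signal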
Target sequence (Q9QUQ5 whole entry, looked up): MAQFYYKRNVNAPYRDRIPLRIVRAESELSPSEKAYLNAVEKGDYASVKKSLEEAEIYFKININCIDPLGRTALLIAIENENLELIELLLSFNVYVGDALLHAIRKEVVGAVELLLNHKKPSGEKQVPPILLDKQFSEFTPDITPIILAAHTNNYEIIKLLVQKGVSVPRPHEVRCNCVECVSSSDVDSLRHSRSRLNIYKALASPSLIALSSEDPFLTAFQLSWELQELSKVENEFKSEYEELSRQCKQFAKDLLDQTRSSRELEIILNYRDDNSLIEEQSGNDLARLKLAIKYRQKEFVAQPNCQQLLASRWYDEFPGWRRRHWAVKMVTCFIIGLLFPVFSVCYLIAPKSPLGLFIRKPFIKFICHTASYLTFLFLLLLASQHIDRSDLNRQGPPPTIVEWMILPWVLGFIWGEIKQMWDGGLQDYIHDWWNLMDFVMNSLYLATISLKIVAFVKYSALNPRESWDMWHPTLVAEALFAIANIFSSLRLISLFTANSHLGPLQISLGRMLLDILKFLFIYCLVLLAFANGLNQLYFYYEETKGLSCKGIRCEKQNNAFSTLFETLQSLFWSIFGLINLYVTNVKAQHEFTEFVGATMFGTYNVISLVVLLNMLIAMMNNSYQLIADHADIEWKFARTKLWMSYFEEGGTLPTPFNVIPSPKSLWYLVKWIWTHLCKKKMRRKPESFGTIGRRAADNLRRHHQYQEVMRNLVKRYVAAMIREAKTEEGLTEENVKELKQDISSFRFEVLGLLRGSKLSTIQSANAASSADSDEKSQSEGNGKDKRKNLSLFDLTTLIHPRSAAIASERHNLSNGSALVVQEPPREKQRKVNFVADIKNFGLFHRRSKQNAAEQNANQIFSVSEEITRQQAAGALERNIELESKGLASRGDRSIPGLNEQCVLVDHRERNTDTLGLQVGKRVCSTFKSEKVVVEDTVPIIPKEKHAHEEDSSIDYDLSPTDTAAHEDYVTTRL
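Assay system: TRPC4beta/mu-opioid receptor HEK293 cell line; compound dosing: single concentration per test compound; detection: Fluo4 Ca2+ flux fluorescence; evaluation: per-well B score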
TRPC6 act: mouse TRPC6 channel activators, primary screen, cell-based, HEK293, membrane potential dye; Short transient receptor potential channel 6 (Mus musculus), Q61143; HEK293-TRPC6 membrane potential dye fluorescence; stronger effect = higher value; B-score at 10 µM; hit rate 0.13% among 310,000; AID 2550, 2010;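 active = B-score of the integrated fluorescence ratio above library mean plus 3 SD, and starting fluorescence ratio within library mean plus 5 SD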;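 also: higher score means more depolarization so channel activation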
TRPC6 inhibitor: mouse TRPC6 channel inhibitors, primary screen, cell-based, HEK293, membrane potential dye | ACh-evoked depolarization; stronger effect = lower value | B-score at 10 µM | Short transient receptor potential channel 6 (Mus musculus), Q61143 | AID 2553, 2010 | hit rate 1.1% among 310,000;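 active = B-score under library mean minus 3 SD, initial fluorescence not abnormally high, positive integrated signal ratio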;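 also: B-score derived from integrated fluorescence ratio over the kinetic read; more negative B-score means stronger inhibition of depolarization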
TRPC4 agonist: activators of mouse TRPC4 channel, primary screen, Fluo4 calcium, HEK293 TRPC4beta/mu-opioid cells. AID 2237, 2010. Fluo4 calcium fluorescence; stronger effect = higher value. hit rate 0.49% among 310,000. B-score at 10 µM. Short transient receptor potential channel 4 (Mus musculus), Q9QUQ5;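 active = B-score above 5 SD of library B-scores, and initial fluorescence ratio not above library mean plus 5 SD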;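 also: positive B-score marks a calcium rise read as TRPC4 activation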
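System – HEK293 cells stably co-expressing mouse TRPC4beta and mu-opioid receptor · Signal – Fluo4 calcium-sensitive dye fluorescence, kinetic, 1 Hz baseline · Benchmarks – buffer (low) and maximal DAMGO (high) · Read-out – B score of integrated fluorescence ratio per well · Incubation – dye loading 45 min room temperature, 110 s kinetic read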
TRPC4 PAM: positive allosteric modulators of TRPC4, primary screen, cell-based, mouse TRPC4beta, HEK293 mu-opioid, Fluo-4 calcium. AID 2227, 2009. B-score at 10 µM. DAMGO EC20, Fluo-4 Ca2+ flux; stronger effect = higher value. hit rate 0.42% among 310,000. Short transient receptor potential channel 4 (Mus musculus), Q9QUQ5;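 active = B-score of calcium response area above 5 SD of library B-scores, with initial fluorescence ratio within 5 SD of library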;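 also: B-score of integrated fluorescence ratio over time as area under calcium response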
Starred values were filed as active, the others as inactive; i = inactive; ! = not active in a repeat.

SMILES	TRPC4 inh	TRPC6 act	TRPC6 inhibitor	TRPC4 agonist	TRPC4 PAM
CCN(CC)S(=O)(=O)c1ccc(N2CCOCC2)c(NC(=O)c2ccc(N3CCCC3=O)cc2)c1	i	i	i	i	i
COc1ccc(CNC2CCCC2)c(OC)c1OC	i	i	i	i	i
CCOc1ccc(NS(=O)(=O)c2ccc(NC(=S)NC(=O)CC(C)C)cc2)cc1	i	i	i	i	22*
CCCn1c(NC(=O)c2ccc(Cl)c(S(=O)(=O)N3CCCC3)c2)nc2ccccc21	-7*	i	i	i	32*
CCOc1cc(CN2CCCCC2)ccc1OC	i	i	i	i	i
N#Cc1c2ccc(OCC(=O)NCc3ccco3)cc2n2ccccc12	i	i	i	i	i
COc1ccc(CC(=O)N2CCCC2)c(OC)c1	i	i	i	i	i
NC(=O)c1nsc(C(=O)N(Cc2ccc(F)cc2)C(C(=O)NCC2CCCO2)c2ccc(O)cc2)c1N (stereo not given)	-10*	i	i	i	i
CN(CC(=O)NCCc1ccc(S(N)(=O)=O)cc1)Cc1ccc(Cl)cc1Cl	i	i	i	i	i
CCCCCc1cc(=O)oc2c(C(CCN(CC)CC)c3ccc(N(C)C)cc3)c(OC)cc(OC)c12 (stereo not given)	i	i	i	i	11*
COc1ccc(CCN2C(=S)N(C)C(=O)C2CC(=O)Nc2ccc(F)cc2)cc1 (stereo not given)	i	i	i	120*	i
CN1CCN(CC#CCn2c3ccccc3c3ccccc32)CC1	i	i	i	i	16*
CS(=O)(=O)Nc1nc2n(n1)C(c1ccccc1)CC(c1ccccc1)N2 (stereo not given)	-6*	i	i	i	i
CCNc1nc(OC)nc(N2CCC(Cc3ccccc3)CC2)n1	i	i	i	i	i
Cc1ncsc1CCOC(=O)c1cccc([N+](=O)[O-])c1	-6*!	i	i	i	i
CCN(CC)C(=O)c1cc2sc3ccccc3c2s1	i	i	i	i	i
CC1(C)CC(NC(=O)c2ccncc2)CC(C)(C)N1O	i	i	i	79*	i
COc1ccc(C[C@H]2CN3C(=NC[C@@H]3Cc3ccccc3)N2CCNC(=O)c2ccc(C)c(Br)c2)cc1	i	i	i	48*	i
CNC(=S)N1CCN(CCNC2=CC(=O)CC(C)(C)C2)CC1	i	i	i	i	i
CCNC(=O)NC1c2ccccc2CSc2ccccc21 (stereo not given)	i	i	i	i	i
Cn1c(=O)c2c(nc(CN3CCN(C(c4ccccc4)c4ccccc4)CC3)n2CCCO)n(C)c1=O	i	i	i	i	13*
CC1=C(C(=O)NCc2ccccc2)C(c2cc(Br)cc(Br)c2OC(C)C)NC(=O)N1 (stereo not given)	i	i	i	i	17*
Cc1cc(C(=O)NCC(c2ccco2)N(C)C)ccc1[N+](=O)[O-] (stereo not given)	i	i	i	71*	i
CCOc1cc(CNCCCN2CCOCC2)cc(Cl)c1OCC(=O)NC(C)(C)C	i	i	i	i	i
O=C(c1ccc(F)cc1)N1CCN(c2ccc([N+](=O)[O-])cc2-n2cccc2)CC1	i	i	i	i	24*
SMILES	TRPC4 inh	TRPC6 act	TRPC6 inhibitor	TRPC4 agonist	TRPC4 PAM
CCCc1cc(C(=O)Nc2cc(OC)c(Cl)cc2OC)no1	i	i	i	i	i
CCCc1nc2ccccc2n1CCOC	i	i	i	i	i
COc1cc2ccccc2cc1C(=O)N(CCN(C)C)c1nc2c(OC)ccc(OC)c2s1	i	i	i	i	i
N#CC1=C(N)C(C#N)(C#N)C(c2cccnc2)C2CC(c3ccccc3)CC=C12 (stereo not given)	i	i	i	i	36*
COc1ccc(Cc2nnc(NC(=O)c3ccccc3)s2)cc1OC	i	i	i	i	i
O=C(COc1ccc(Cl)cc1Cl)Nc1ccc(CN2CCOCC2)cc1	i	i	i	i	i
CC(=O)c1c(C)n(-c2ccccc2Br)c2ccc(O)cc12	i	i	i	i	i
O=C(N/N=C/c1cccnc1)c1ccccc1OCc1ccc(Cl)cc1	-6*	i	i	100*	i
Cc1ccc2c(c1)N(CC(=O)N1CCN(C3CCCCC3)CC1)C(=O)CO2	i	i	i	i	10*
CC(C)c1c(O)nc(SCCN2CCOCC2)[nH]c1=O	i	i	i	i	i
NCCCNC(=O)c1cc2ccccc2[nH]1	i	i	i	106*	i
CC(C)C[C@@H](COc1ccccc1)N1CCN(Cc2ccccc2)CCC1=O	i	i	i	52*	i
O=C(OC1CCOC1=O)C1CCN(S(=O)(=O)c2ccc(Cl)c(C(F)(F)F)c2)CC1 (stereo not given)	i	i	i	i	i
COc1ccccc1N1CCN(C(=O)c2cc(-c3ccc(C)cc3)on2)CC1	i	i	i	i	i
CCn1c(C)nc2cc(C(=O)N/N=C/c3ccc(O)c(O)c3O)ccc21	i	i	i	i	14*
Cc1csc2c(N3CCN(S(=O)(=O)c4ccc(Cl)cc4)CC3)ncnc12	i	i	i	i	10*
Fc1ccc(-c2[nH]ncc2CN2CCN(c3ccc(F)cc3)CC2)cc1	i	i	i	i	12*
CCOC(=O)C1CCN(C2CCN(C(=O)c3oc4c(C)c(C)ccc4c3C)CC2)CC1	-6*	i	i	i	i
CNc1c(-n2cc(C(=O)OC)c(C(=O)OC)c2C(=O)OC)c(=O)n(C)c(=O)n1C	i	i	i	i	i
O=C(Cn1cnc2sc3c(c2c1=O)CCCC3)NCC(=O)Nc1ccc(F)cc1F	i	i	i	i	i
O=C(OCCOCCN=C1NS(=O)(=O)c2ccccc21)c1ccc(F)cc1	i	i	i	i	i
Cc1csc(NC(=O)CS(=O)(=O)Cc2ccccc2)n1	i	i	i	i	i
Cc1sc2ncnc(N(C)Cc3cccs3)c2c1C	i	i	i	i	i
COc1ccc(N2C(=O)C3CCCN3C2c2ccc(C)o2)cc1Cl (stereo not given)	i	i	i	i	i
